Experiments:
[1] = target: AURORA-A/CEREBLON(TBD) complex (Homo sapiens, UniProt O14965+Q96SW2); assay: Isothermal titration calorimetry, ternary complex; assay type: binding
IMR5 cells = assay: BrdU/PI flow cytometry, cell cycle distribution of IMR5 cells; assay type: cell-based, human; conditions: IMR5 cells without ectopic AURORA-A, 1 µM, 18 hours
Procedure, shortened: (§1)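 Cells were pulsed with 10 µM BrdU for 1 h, washed in ice-cold PBS and fixed overnight in 80% ethanol at −20 °C. After a 1% BSA/PBS-T wash, they were stained 30 min at 37 °C with RNase A (24 µg/ml) and propidium iodide (54 µM), then analysed by flow cytometry. For IMR5, the EtOH-treated cells of the doxycycline-inducible line served as the non-overexpressing cells.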

AURKA = target: T1, AURKA (Homo sapiens, UniProt O14965); assay: Kinobead selectivity profiling: AURKA; assay type: binding
T1 sequence (O14965 1-403): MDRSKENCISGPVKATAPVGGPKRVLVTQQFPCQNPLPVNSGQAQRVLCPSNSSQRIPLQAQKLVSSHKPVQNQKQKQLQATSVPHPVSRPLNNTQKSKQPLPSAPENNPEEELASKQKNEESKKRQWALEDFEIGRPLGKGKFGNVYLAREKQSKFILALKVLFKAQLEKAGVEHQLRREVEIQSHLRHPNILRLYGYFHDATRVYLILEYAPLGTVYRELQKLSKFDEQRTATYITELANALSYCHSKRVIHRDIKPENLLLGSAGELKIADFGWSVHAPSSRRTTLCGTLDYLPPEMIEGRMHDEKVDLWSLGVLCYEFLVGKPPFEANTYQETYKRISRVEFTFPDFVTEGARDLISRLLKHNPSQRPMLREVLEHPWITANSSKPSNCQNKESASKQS

AURORA-A^Imut = target: T2, AURORA-A^Imut (Homo sapiens, UniProt O14965, A267W/E239R/F157E/I158E/I57V/K153E/K156E/K224E/P191W/R137E/R189E/R375E/S266W); assay: Depletion of AURORA-A interface mutant in MV4-11 cells; assay type: cell-based; conditions: 12 mutated amino acids in the presumed interface with CEREBLON
T2 sequence (O14965 1-403 I57V/R137E/K153E/K156E/F157E/I158E/R189E/P191W/K224E/E239R/S266W/A267W/R375E): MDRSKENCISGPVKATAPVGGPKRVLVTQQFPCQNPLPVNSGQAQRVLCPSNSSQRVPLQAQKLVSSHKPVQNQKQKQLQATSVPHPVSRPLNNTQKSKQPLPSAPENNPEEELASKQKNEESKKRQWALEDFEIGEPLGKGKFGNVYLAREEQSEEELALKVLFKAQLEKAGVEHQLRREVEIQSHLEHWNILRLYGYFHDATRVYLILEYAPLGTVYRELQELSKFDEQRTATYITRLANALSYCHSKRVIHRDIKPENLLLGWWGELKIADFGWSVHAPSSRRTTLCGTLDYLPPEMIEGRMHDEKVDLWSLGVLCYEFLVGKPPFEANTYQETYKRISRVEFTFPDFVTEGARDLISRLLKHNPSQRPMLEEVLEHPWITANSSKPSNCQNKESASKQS
Procedure, shortened: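 HiBiT-tagged wild-type or mutant AURORA-A was expressed stably in MV4-11 cells (infected twice, 24 h apart, selected 72 h after infection). Cells were exposed to serial dilutions of the test compound for 6 h and lysed with lytic detection reagent containing the LgBiT fragment. Luminescence was then read. DC50 and DCmax were derived from the concentration–response data.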

[2] = target: CEREBLON thalidomide-binding domain (TBD) (Homo sapiens, UniProt Q96SW2); assay: Isothermal titration calorimetry, CEREBLON-TBD into JB170
CEREBLON thalidomide-binding domain (TBD), sequence (Q96SW2 320-428): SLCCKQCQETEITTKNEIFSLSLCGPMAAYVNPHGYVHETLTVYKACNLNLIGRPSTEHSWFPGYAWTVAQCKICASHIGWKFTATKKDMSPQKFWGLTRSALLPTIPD

AURORA-A [3] = target: T3, AURORA-A (Homo sapiens, UniProt O14965); assay: AURORA-A-NanoLuc target engagement assay; assay type: binding
T3 sequence (O14965 1-403): T1 sequence (O14965 1-403)

AURORA-A [4] = target: T3, AURORA-A; assay: Quantitative SILAC mass spectrometry: AURORA-A level in MV4-11 cells; assay type: cell-based; conditions: 0.1 µM, 6 hours
MV4-11 cells [5] = assay: Quantitative SILAC mass spectrometry: relative protein abundance in MV4-11 cells; assay type: cell-based, human; conditions: 0.1 µM
MV4-11 cells [6] = assay: BrdU/PI flow cytometry, cell cycle distribution of MV4-11 cells; assay type: cell-based, human; conditions: 0.5 µM, 12 hours
Procedure, shortened: as §1

ACAD10 = target: T4, ACAD10 (Homo sapiens, UniProt Q6JQN1); assay: Kinobead selectivity profiling: ACAD10; assay type: binding
T4 sequence (Q6JQN1 1-1059): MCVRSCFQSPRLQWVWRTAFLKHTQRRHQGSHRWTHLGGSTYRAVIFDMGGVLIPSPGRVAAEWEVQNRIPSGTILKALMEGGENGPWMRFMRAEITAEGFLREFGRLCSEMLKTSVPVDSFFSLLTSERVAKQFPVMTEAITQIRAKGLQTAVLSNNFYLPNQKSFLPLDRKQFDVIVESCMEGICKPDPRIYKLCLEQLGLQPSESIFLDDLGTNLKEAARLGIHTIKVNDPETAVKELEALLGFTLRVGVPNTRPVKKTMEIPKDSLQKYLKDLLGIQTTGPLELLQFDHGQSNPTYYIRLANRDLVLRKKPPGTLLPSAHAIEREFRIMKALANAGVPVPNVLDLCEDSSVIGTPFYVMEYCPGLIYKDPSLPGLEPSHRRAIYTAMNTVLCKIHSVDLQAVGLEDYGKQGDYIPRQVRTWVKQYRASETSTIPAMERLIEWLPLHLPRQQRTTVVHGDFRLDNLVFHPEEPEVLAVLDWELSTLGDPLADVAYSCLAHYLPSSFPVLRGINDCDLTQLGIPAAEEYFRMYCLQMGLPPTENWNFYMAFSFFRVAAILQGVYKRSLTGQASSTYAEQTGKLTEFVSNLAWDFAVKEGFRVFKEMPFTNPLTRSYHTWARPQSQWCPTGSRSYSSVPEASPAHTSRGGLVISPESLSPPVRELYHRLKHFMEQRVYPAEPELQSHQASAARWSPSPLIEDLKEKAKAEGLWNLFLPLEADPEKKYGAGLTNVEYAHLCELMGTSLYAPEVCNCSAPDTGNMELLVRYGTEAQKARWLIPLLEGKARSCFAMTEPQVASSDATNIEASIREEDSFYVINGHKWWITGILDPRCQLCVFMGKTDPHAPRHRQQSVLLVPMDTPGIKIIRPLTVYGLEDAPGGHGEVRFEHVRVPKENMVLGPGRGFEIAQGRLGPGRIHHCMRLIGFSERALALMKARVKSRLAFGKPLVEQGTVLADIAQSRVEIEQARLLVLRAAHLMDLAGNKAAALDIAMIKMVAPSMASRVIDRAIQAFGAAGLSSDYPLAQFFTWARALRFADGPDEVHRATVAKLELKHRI

AURORA-A/CEREBLON(TBD) complex, sequence (Q96SW2 320-428, one chain of several): as the sequence (Q96SW2 320-428) above

Kd [1]: 183 nM
Kd (AURKA): 99 nM
JB170-mediated depletion of AURORA-A^Imut (AURORA-A^Imut): not depleted
Kd [2]: 6.88 µM
EC50 (AURORA-A [3]): 193 nM
difference of affinities for AURORA-A and AURORA-B (AURORA-A [3]; AURORA-A vs AURORA-B, depending on experimental conditions (BRET, Kinobeads)): 3- to 50 fold
decrease of AURORA-A levels compared to alisertib-treated cells (AURORA-A [4]): 73%
decrease of AURORA-A levels compared to untreated cells (AURORA-A [4]): 57%
Kd (ACAD10): 253 nM
SMILES: COc1cc(Nc2ncc3c(n2)-c2ccc(Cl)cc2C(c2c(F)cccc2OC)=NC3)ccc1C(=O)NCCOCCOCCNC(=O)COc1cccc2c1C(=O)N(C1CCC(=O)NC1=O)C2=O (stereo not shown) [JB170]
cell cycle distribution (IMR5 cells): induced an accumulation of BrdU-negative cells in S-phase, but did not induce G2/M arrest
destabilization of CEREBLON neosubstrates (GSPT1, CSNK1A1, ZFP91, IZKF1/3) (MV4-11 cells [5]; 6 hours): none was destabilized
depletion of other proteins (p<0.05, log2FC<-1) (MV4-11 cells [5]; 6 hours, 4,259 proteins, including AURORA-B): no additional protein was depleted
cell cycle distribution (MV4-11 cells [6]): delayed or arrested S-phase progression

Reference: PMC7610535 (Nature chemical biology, 2020)
